Columns and labels:
[1] = target: T1, ATP-dependent translocase ABCB1 (Homo sapiens, UniProt P08183); assay: Inhibition of P-gp (unknown origin)
[2] = target: T2, Multidrug resistance-associated protein 1 (Homo sapiens, UniProt P33527); assay: Inhibition of MRP1 (unknown origin)
[3] = target: T3, Broad substrate specificity ATP-binding cassette transporter ABCG2 (Homo sapiens, UniProt Q9UNQ0); assay: Inhibition of BCRP (unknown origin) expressed in MDCK cells assessed as increase in Hoechst 33342 accumulation incubated for 30 mins by Hoechst 33342 dye based fluorescence assay; assay type: cell-based
T3 sequence (Q9UNQ0 whole entry): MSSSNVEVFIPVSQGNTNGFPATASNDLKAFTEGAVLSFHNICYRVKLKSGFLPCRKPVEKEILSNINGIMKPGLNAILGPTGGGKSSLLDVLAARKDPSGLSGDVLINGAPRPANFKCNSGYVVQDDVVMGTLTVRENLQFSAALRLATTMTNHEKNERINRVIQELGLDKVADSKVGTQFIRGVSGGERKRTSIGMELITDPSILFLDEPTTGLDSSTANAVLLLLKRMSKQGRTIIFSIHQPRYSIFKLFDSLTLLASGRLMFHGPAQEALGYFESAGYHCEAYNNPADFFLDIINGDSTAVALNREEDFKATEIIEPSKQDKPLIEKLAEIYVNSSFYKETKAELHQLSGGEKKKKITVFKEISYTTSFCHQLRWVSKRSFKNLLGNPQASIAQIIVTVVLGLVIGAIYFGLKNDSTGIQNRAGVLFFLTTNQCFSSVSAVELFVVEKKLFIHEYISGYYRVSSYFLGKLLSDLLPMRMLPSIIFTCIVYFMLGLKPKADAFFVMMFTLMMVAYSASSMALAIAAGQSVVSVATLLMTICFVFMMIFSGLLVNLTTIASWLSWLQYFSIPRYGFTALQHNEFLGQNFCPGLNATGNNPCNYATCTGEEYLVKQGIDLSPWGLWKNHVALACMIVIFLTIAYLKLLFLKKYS

[4] = target: T2, Multidrug resistance-associated protein 1; assay: Inhibition of human MRP1 expressed in human MDR cells measured for 2 hrs; assay type: cell-based
[5] = target: T3, Broad substrate specificity ATP-binding cassette transporter ABCG2; assay: Inhibition of BCRP (unknown origin)
How it was run: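 Pheophorbide A accumulation in MDCK II cells transfected with human wild-type BCRP cDNA C-terminally linked to GFP, ~45,000 cells/well. Compound (100 nM–100 µM) preincubated 20 min at 37 °C, 5% CO2. Pheophorbide A stock 5 µM added, then 120 min to steady state. Flow cytometry read-out: FL3 (≥670 nm, 488 nm excitation).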

[6] = target: T4, P-gp (ABCB1) (Homo sapiens, UniProt P08183); assay: Inhibition of P-gp (unknown origin) at 10 uM incubated for 30 mins by calcein AM analysis relative to control; conditions: probe calcein AM
How it was run: (§1)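 A2780/ADR cells (doxorubicin-selected, P-gp overexpressing), about 30,000 per well in Krebs-HEPES buffer pH 7.4, incubated 30 min at 37 °C with compound (100 nM–100 µM added solutions). Calcein AM (3.125 µM solution added) then fluorescence read every 60 s at 37 °C, ex 485/em 520 nm; slope over minutes 5–30 plotted vs log concentration. Cyclosporine A 10 µM = 100% inhibition, buffer = 0%.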

[7] = target: T1, ATP-dependent translocase ABCB1; assay: Inhibition of P-gp (unknown origin) incubated for 30 mins by calcein AM analysis; how it was run: as §1
[8] = target: T5, BCRP (ABCG2) (Homo sapiens, UniProt Q9UNQ0); assay: Inhibition of BCRP (unknown origin) expressed in dog MDCK-II cells at 10 uM using pheophorbide A as substrate preincubated for 20 mins followed by substrate addition and measured after 120 mins by flow cytometry analysis relative to control; assay type: cell-based; conditions: probe pheophorbide A
T5 sequence (Q9UNQ0 whole entry): T3 sequence (Q9UNQ0 whole entry)
How it was run: (§2)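 MDCK II cells transfected with human wild-type BCRP cDNA C-terminally fused to GFP, grown in DMEM/10% FBS. About 45,000 cells per well preincubated 20 min at 37 °C, 5% CO2 with compound (100 nM–100 µM added solutions), then pheophorbide A (5 µM solution added) for 120 min to steady state. Resuspended; flow cytometry, 488 nm excitation, FL3 (≥670 nm); GFP in FL1. Reference inhibitor 24 at 10 µM = 100%.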

[9] = target: T2, Multidrug resistance-associated protein 1; assay: Inhibition of MRP1 in human NCI-H69AR cells incubated for 180 mins in presence of daunorubicin by flow cytometry analysis; assay type: cell-based
How it was run: (§3)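 H69AR cells (doxorubicin-selected small cell lung cancer, RPMI-1640/20% FBS), about 60,000 per well, preincubated 15 min with compound (100 nM–100 µM added solutions, in unsupplemented medium), then daunorubicin (30 µM solution added); steady state after 180 min, 37 °C, 5% CO2. Cells resuspended; flow cytometry, 488 nm excitation, FL3 (≥670 nm). Reference inhibitor 75 at 10 µM = 100%; Imax relative to it.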

[10] = target: T3, Broad substrate specificity ATP-binding cassette transporter ABCG2; assay: Inhibition of BCRP (unknown origin) expressed in dog MDCK-II cells using pheophorbide A as substrate preincubated for 20 mins followed by substrate addition and measured after 120 mins by flow cytometry analysis; assay type: cell-based; how it was run: as §2
[11] = target: T6, MRP1 (Homo sapiens, UniProt P33527); assay: Inhibition of MRP1 in human NCI-H69AR cells at 10 uM incubated for 180 mins in presence of daunorubicin by flow cytometry analysis relative to control; assay type: cell-based; conditions: probe daunorubicin; how it was run: as §3
[12] = target: T2, Multidrug resistance-associated protein 1; assay: Inhibition of MRP1 (unknown origin) measured for 2 hrs
[13] = target: T6, MRP1; assay: Inhibition of MRP1 in human NCI-H69AR cells assessed as maximum inhibition incubated for 180 mins in presence of daunorubicin by flow cytometry analysis relative to control; assay type: cell-based; conditions: probe daunorubicin, read-out: Imax; how it was run: as §3
[14] = target: T6, MRP1; assay: Inhibition of MRP1 in human NCI-H69AR cells assessed as maximum inhibition at 10 uM incubated for 180 mins in presence of daunorubicin by flow cytometry analysis relative to control; assay type: cell-based; conditions: probe daunorubicin; how it was run: as §3
[15] = target: T5, BCRP (ABCG2); assay: Inhibition of BCRP (unknown origin) expressed in dog MDCK-II cells assessed as maximum inhibition using pheophorbide A as substrate preincubated for 20 mins followed by substrate addition and measured after 120 mins by flow cytometry analysis relative to control; assay type: cell-based; conditions: probe pheophorbide A, time 140 min, read-out: Imax; how it was run: as §2
[16] = target: T4, P-gp (ABCB1); assay: Inhibition of P-gp (unknown origin) expressed in dog MDCK-MDR1cells assessed as maximum inhibition by calcein AM accumulation assay relative to control; assay type: cell-based; conditions: MDCK-MDR1 cells, probe calcein AM, read-out: Imax
[17] = target: T4, P-gp (ABCB1); assay: Inhibition of P-gp (unknown origin) expressed in dog MDCK-MDR1cells assessed as maximum inhibition at 10 uM by calcein AM accumulation assay relative to control; assay type: cell-based; conditions: MDCK-MDR1 cells, probe calcein AM
[18] = target: T3, Broad substrate specificity ATP-binding cassette transporter ABCG2; assay: Inhibition of BCRP (unknown origin) expressed in MDCK cells assessed as increase in Hoechst 33342 accumulation incubated for 60 mins by Hoechst 33342 dye based fluorescence assay; assay type: cell-based
[19] = Inhibition of SN-38 sensitive dog MDCK-II-BCRP cells expressing BCRP measured for 72 hrs by MTT assay; assay type: functional; conditions: Canis lupus familiaris
[20] = Inhibition of cell growth in SN-38 resistant dog MDCK-II-BCRP cells expressing BCRP measured for 72 hrs by MTT assay; assay type: functional; conditions: Canis lupus familiaris
How it was run: (§4)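 Reversal assay: resistant lines (A2780/ADR, H69AR, MDCK II BCRP) and parental lines seeded as for MTT assay with modulator solutions of 1, 10 and 100 µM added (final 0.1, 1, 10 µM) and daunorubicin (P-gp, MRP1) or SN-38 (BCRP) at final 10 nM–10 µM. 72 h, MTT read-out; GI50 by variable-slope fit. Resistance factor = resistant/sensitive GI50; potentiation factor = GI50 without/with modulator.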

[21] = Inhibition of daunorubicin sensitive human A2780 ADR cells expressing P-gp measured for 72 hrs by MTT assay; assay type: functional; how it was run: as §4
[22] = Resistance factor, ratio of GI50 for inhibition of cell growth in daunorubicin resistant human A2780 ADR cells expressing P-gp measured for 72 hrs by MTT assay to GI50 for inhibition of daunorubicin sensitive human A2780 cells measured for 72 hrs by MTT assay
[23] = Inhibition of cell growth in Daunorubicin resistant human A2780 ADR cells expressing P-gp measured for 72 hrs by MTT assay; assay type: functional; how it was run: as §4
[24] = Inhibition of daunorubicin sensitive human NCI-H69AR cells expressing MRP1 measured for 72 hrs by MTT assay; assay type: functional; how it was run: as §4
[25] = Resistance factor, ratio of GI50 for inhibition of cell growth in daunorubicin resistant human NCI-H69AR cells expressing MRP1 to GI50 for inhibition of daunorubicin sensitive human NCI-H69 cells
[26] = test system: H69AR; assay: Inhibition of cell growth in Daunorubicin resistant human NCI-H69AR cells expressing MRP1 measured for 72 hrs by MTT assay; assay type: functional; how it was run: as §4

T2 sequence (P33527 whole entry): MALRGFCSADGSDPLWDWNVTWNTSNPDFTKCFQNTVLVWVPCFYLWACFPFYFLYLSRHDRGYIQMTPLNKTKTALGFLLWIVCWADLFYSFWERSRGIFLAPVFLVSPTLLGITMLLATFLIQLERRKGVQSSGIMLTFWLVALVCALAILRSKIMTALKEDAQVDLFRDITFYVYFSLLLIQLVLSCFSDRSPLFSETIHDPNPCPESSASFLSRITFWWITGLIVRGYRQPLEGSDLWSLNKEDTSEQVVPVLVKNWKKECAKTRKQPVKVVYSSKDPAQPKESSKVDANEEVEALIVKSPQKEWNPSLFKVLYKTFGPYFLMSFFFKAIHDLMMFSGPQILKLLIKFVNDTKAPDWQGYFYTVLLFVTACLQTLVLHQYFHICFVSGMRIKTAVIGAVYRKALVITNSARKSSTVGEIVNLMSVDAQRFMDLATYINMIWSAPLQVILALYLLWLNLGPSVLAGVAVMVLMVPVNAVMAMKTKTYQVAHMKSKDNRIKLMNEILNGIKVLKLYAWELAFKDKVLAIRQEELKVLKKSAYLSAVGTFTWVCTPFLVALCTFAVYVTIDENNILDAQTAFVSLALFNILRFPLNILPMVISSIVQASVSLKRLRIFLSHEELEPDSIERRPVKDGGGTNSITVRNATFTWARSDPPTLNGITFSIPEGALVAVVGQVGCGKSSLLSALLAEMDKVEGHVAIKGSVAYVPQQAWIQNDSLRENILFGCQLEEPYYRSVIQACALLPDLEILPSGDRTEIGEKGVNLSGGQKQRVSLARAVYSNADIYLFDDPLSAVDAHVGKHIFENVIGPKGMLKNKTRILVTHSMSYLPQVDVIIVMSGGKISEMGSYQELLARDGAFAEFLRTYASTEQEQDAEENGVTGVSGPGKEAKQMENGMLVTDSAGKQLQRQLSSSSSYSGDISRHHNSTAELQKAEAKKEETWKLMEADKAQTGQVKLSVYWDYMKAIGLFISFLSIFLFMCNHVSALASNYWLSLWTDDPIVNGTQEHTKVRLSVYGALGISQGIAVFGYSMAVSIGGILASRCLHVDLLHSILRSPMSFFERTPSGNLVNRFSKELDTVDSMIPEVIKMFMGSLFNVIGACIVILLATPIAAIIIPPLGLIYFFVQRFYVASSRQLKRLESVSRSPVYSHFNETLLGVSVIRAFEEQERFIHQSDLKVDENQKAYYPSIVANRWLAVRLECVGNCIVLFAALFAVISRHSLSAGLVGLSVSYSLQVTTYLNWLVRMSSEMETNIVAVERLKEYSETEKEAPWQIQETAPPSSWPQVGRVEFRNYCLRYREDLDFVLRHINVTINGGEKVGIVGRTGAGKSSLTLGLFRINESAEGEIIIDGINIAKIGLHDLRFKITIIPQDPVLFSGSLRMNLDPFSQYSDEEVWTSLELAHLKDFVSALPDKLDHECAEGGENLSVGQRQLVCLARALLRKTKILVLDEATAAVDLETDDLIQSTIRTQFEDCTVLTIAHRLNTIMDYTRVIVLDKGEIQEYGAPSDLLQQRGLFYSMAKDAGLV
T6 sequence (P33527 whole entry): as above
T1 sequence (P08183 whole entry): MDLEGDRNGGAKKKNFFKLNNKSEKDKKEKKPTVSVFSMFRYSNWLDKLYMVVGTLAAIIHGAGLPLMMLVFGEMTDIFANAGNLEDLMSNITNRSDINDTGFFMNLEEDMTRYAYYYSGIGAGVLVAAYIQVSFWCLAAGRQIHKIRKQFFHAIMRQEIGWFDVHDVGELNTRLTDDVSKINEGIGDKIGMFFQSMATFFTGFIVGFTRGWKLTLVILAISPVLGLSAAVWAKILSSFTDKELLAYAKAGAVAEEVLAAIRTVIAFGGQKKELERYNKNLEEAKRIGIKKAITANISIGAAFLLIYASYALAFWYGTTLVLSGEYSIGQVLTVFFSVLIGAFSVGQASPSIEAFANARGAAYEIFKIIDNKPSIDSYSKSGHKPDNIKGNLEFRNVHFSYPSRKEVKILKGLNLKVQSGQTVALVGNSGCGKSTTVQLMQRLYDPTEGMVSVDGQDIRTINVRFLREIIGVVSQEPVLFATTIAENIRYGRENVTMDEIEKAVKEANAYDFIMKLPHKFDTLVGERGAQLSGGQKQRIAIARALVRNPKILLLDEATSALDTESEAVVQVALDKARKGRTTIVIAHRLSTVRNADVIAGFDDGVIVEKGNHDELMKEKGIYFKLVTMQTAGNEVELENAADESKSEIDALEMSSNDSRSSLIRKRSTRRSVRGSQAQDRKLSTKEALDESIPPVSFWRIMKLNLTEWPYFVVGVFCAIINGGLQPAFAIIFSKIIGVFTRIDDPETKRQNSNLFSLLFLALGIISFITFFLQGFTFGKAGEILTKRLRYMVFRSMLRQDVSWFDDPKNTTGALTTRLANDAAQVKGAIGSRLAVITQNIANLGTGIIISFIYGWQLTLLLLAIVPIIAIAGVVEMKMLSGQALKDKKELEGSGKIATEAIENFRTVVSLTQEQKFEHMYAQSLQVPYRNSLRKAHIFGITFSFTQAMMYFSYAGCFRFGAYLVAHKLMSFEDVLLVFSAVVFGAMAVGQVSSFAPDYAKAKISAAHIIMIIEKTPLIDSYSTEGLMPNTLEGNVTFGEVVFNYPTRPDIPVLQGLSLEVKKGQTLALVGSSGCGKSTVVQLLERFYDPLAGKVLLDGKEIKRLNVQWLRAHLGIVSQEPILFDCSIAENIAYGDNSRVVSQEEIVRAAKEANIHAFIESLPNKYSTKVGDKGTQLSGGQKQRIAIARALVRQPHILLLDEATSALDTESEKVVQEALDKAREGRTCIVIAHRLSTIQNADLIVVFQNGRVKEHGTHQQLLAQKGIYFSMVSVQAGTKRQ
T4 sequence (P08183 whole entry): as above

## COc1cc(N(C)C(=O)Cc2cccc(-n3c(=O)c4c(C)onc4c4c(Cl)cccc43)c2)cc(OC)c1OC
[1]
  IC50: 1.33 µM
[2]
  IC50: 0.32 µM

## COc1ccc(Nc2nc(-c3ccccc3)nc3ccccc23)cc1OC
[3]
  IC50: 1.19 µM

## N#Cc1c2n(c3c(N4CCN(CCc5ccc(F)c(F)c5)CC4)nc(-c4ccncc4)nc13)CCCC2
[1]
  IC50: 0.105 µM
[4]
  IC50: 1.31 µM

## N#Cc1c2n(c3c(N4CCN(CCc5c[nH]c6ccccc56)CC4)ncnc13)CCCC2
[5]
  IC50: 3.41 µM
[6]
  inhibition at 0.5 h, 10 µM: > 25%
[7]
  IC50: 5.62 µM
[8]
  inhibition at 2 h, 10 µM: > 25%
[9]
  IC50: 0.344 µM
[10]
  IC50: 3.41 µM
[11]
  inhibition at 3 h, 10 µM: 25%

## COc1cc2c(cc1OC)CN(CCn1c(-c3ccc(N(C)C)cc3)nc3ccc([N+](=O)[O-])cc3c1=O)CC2
[1]
  IC50: 0.6 µM
[12]
  IC50: 0.4 µM

## COc1ccc(C(=O)/C=C/c2ccc(OC)c(OC)c2)c(OC(=O)c2ccccc2OC)c1
[1]
  IC50: 2.16 µM

## c1ccc(CCN2CCN(c3ncnc4c3[nH]c3ccccc34)CC2)cc1
[6]
  inhibition at 0.5 h, 10 µM: > 25%
[7]
  IC50: 1.11 µM
[13]
  Emax at 3 h: 61%
[8]
  inhibition at 2 h, 10 µM: > 25%
[9]
  IC50: 0.405 µM
[10]
  IC50: 0.839 µM
[14]
  inhibition at 3 h, 10 µM: 60%
[15]
  Emax at 2 h: 28%
[11]
  inhibition at 3 h, 10 µM: > 25%
[16]
  Emax: 26%

## N#Cc1cn(Cc2ccccc2)c2c(NCCCc3ccccc3)ncnc12
[5]
  IC50: 20.4 µM
[1]
  IC50: 14 µM
[2]
  IC50: 0.79 µM

## c1ccc2c(c1)[nH]c1c(N3CCN(Cc4ccc5c(c4)OCO5)CC3)ncnc12
[6]
  inhibition at 0.5 h, 10 µM: > 25%
[7]
  IC50: 3.92 µM
[17]
  inhibition at 10 µM: 30%
[8]
  inhibition at 2 h, 10 µM: > 25%
[9]
  IC50: 0.717 µM
[10]
  IC50: 7.93 µM
[14]
  inhibition at 3 h, 10 µM: 60%
[11]
  inhibition at 3 h, 10 µM: > 25%

## COc1ccc(/C=C/C(=O)c2ccccc2NC(=O)c2cnc3ccccc3c2)cc1OC
[1]
  IC50: 0.494 µM
[18]
  IC50: 0.573 µM

## CCc1c2c(nc3ccc(O)cc13)-c1cc3c(c(=O)n1C2)COC(=O)[C@]3(O)CC [7-ETHYL-10-HYDROXYCAMPTOTHECIN]
[19]
  GI50: 0.086 µM
[20]
  GI50: 1.71 µM

## COc1cccc2c1C(=O)c1c(O)c3c(c(O)c1C2=O)C[C@@](O)(C(C)=O)C[C@@H]3O[C@H]1C[C@H](N)[C@H](O)[C@H](C)O1 [DAUNORUBICIN]
[21]
  GI50: 0.01 µM
[22]
  RatioGI50: 54
[23]
  GI50: 0.575 µM
[24]
  GI50: 0.361 µM
[25]
  RatioGI50: 11
[26]
  GI50: 3.84 µM
